Results pooled from the literature.
Protocols differ between the studies behind these lines.
Target: Cyclin-dependent kinase 8 (CDK8, Homo sapiens, UniProt P49336)

For `COc1ncc2cc3ccccc3nc2c1C#N`, the remaining binding was 100% (cell-free assay, competition with immobilised ligand; 5 µM).
`CCN1CCN(Cc2ccc(C(=O)Nc3ccc(C)c(Oc4ccc5c(c4)CC(=O)N5)c3)cc2C(F)(F)F)CC1` has a remaining binding of 67% (binding, competition with immobilised ligand; 1 µM).
With `CN(C)c1ncnc(-c2ccc3nc(Nc4cc(CN5CCN(C(=O)CC(F)(F)F)CC5)ccn4)[nH]c3c2)c1Cl` the remaining binding was 90% (cell-free assay, competition with immobilised ligand; 1 µM).
The remaining binding of `O=C(c1ccc(Nc2ncc(Cl)c(-c3cc4ccccc4s3)n2)cc1)N1CCC(N2CCCC2)CC1` is reported as 100% (binding, competition with immobilised ligand; 1 µM).
With `CN(C)c1nccc(-c2cnn3ncccc23)n1` the remaining binding was 100% (binding; 1 µM).
With `C[C@H](NC(=O)c1cnc2n1[C@](C)(Cc1ccc(C#N)cc1)C(=O)N2c1cc(Cl)c(F)c(Cl)c1)C(=O)NC1(c2ccccn2)CC1` the remaining binding was 100% (cell-free assay, competition with immobilised ligand; 1 µM).
For `O=C(c1ccc(Nc2nccc(-c3cc4ccccc4s3)n2)cc1)N1CCC(N2CCCC2)CC1`, the remaining binding was 91% (binding, competition with immobilised ligand; 1 µM).
`COc1ccc2c(O[C@@H]3C[C@H]4C(=O)N[C@]5(C(=O)O)CC5/C=C\CCCCC[C@H](NC(=O)OC5CCCC5)C(=O)N4C3)cc(-c3csc(NC(=O)C(C)C)n3)nc2c1C` (some centres unmarked) has a remaining binding of 68% (cell-free assay, competition with immobilised ligand; 1 µM).
`C[C@H]1CCN(c2nccc(-c3cnn4ncccc34)n2)C1` gave a remaining binding of 100% (binding; 1 µM).
`N#CC1(c2ccccn2)CCN(Cc2cc(C(=O)N3CCCC3)c(=O)n3ccccc23)CC1` gave a remaining binding of 100% (cell-free assay, competition with immobilised ligand; 1 µM).
With `Cc1cnn2ncc(-c3ccnc(N(C)C)n3)c2c1` the remaining binding was 93% (binding; 1 µM).
`O=C(NS(=O)(=O)c1ccc(NCC2CCOCC2)c([N+](=O)[O-])c1)c1ccc(N2CCN(Cc3ccc(C(F)(F)F)cc3-c3ccc(Cl)cc3)CC2)cc1Oc1cnc2[nH]ccc2c1` has a remaining binding of 100% (cell-free assay, competition with immobilised ligand; 1 µM).
For `N[C@@H]1CCN(c2nccc(-c3cnn4ncccc34)n2)C1`, the remaining binding was 100% (binding; 1 µM).
`O=C(NCC1CCOCC1)c1n[nH]cc1NC(=O)c1c(F)cccc1F` gave a remaining binding of 100% (binding, competition with immobilised ligand; 1 µM).
For `CNC(=O)[C@@H]1CC[C@@H](n2c(-c3ccc4cnccc4c3)nc3ccc(C(=O)NCc4cccc(C(N)=O)c4)cc32)C1`, the remaining binding was 100% (binding, competition with immobilised ligand; 1 µM).
`F[C@@H]1CCN(c2nccc(-c3cnn4ncccc34)n2)C1` gave a remaining binding of 100% (binding; 1 µM).
For `Cc1cc(NC(=O)c2cccc(S(F)(F)(F)(F)F)c2)cc(-n2ccn3nc(-c4cccnc4)cc23)c1`, the remaining binding was 86.2% (cell-free assay, competition with immobilised ligand; 1 µM).
`CN(C)c1ncc(F)c(-c2cnn3ncccc23)n1` gave a remaining binding of 87% (binding; 1 µM).
`FC(F)(F)Oc1cccc(-c2cnc3ccc(-c4ccncc4)nn23)c1` has a remaining binding of 12% (cell-free assay, competition with immobilised ligand; 5 µM).
`O=C(NCCCN1CCOCC1)c1ccc(Nc2nccc(-c3cc4ccccc4s3)n2)cc1` gave a remaining binding of 79% (binding, competition with immobilised ligand; 1 µM).
